Test results reported in ChEMBL document CHEMBL4406830, “Galloyl esters of trans-stilbenes are inhibitors of FASN with anticancer activity on non-small cell lung cancer cells” (Eur J Med Chem, 2019).
Converted amounts (≈) assume the structure as drawn. The source made the active and inactive calls. The calls are words filed in the database; no cut-off is given here.

Key:
[1] = target: Fatty acid synthase (Homo sapiens) (UniProt P49327); assay: Inhibition of FASN in human PC9 cells harboring FASN expression and EGFR delE746-A750 mutant assessed as disruption of AKT/FASN positive feedback loop by measuring reduction in AKT expression at 1 uM after 48 hrs by Western immunoblot based densitometric assay relative to control; type: cell-based
Method in brief: (§1)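 PC-9 or H1703 cells were seeded at 8 × 10^5 per 100 mm dish and treated for 48 h at 1 or 5 µM (or 5, 50 and 100 µM). RIPA lysates were BCA-quantified and run on 8% SDS-PAGE, then transferred to PVDF. Blots were probed for FASN, AKT, phospho-AKT S473 and GAPDH and detected by ECL. Bands were quantified by densitometry and normalised to vehicle control.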

[2] = target: Fatty acid synthase (Homo sapiens) (UniProt P49327); assay: Inhibition of FASN in human NCI-H1703 cells expressing FASN assessed as disruption of AKT/FASN positive feedback loop by measuring ratio of phosphoAKT/AKT expression at 1 uM after 48 hrs in presence of exogenous lipid concentrate by Western immunoblot based densitometric assay relative to control; type: cell-based
Method in brief: (§2)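 PC-9 (2 µM) or H1703 (1 µM) cells were treated with compound, with or without lipid concentrate (1% v/v per figure legend), for 48 h. Cells were lysed in RIPA buffer and lysates run on SDS-PAGE western blots for FASN, AKT, phospho-AKT S473 and GAPDH. Bands were quantified by densitometry and normalised to untreated control.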

[3] = target: Fatty acid synthase (Homo sapiens) (UniProt P49327); assay: (§3) Inhibition of FASN in human PC9 cells harboring FASN expression and EGFR delE746-A750 mutant assessed as disruption of AKT/FASN positive feedback loop by measuring decrease in FASN expression at 1 uM after 48 hrs by Western immunoblot based densitometric assay relative to control; type: cell-based; method in brief: as §1
[4] = target: Fatty acid synthase (Homo sapiens) (UniProt P49327); assay: Inhibition of FASN in human NCI-H1703 cells expressing FASN assessed as disruption of AKT/FASN positive feedback loop by measuring decrease in AKT expression at 1 uM after 48 hrs by Western immunoblot based densitometric assay relative to control; type: cell-based; method in brief: as §1
[5] = target: Fatty acid synthase (Homo sapiens) (UniProt P49327); assay: Inhibition of FASN in human NCI-H1703 cells expressing FASN assessed as disruption of AKT/FASN positive feedback loop by measuring decrease in FASN expression after 48 hrs by Western immunoblot assay; type: cell-based; method in brief: as §1
[6] = target: Fatty acid synthase (Homo sapiens) (UniProt P49327); assay: Inhibition of FASN in human PC9 cells harboring FASN expression and EGFR delE746-A750 mutant assessed as disruption of AKT/FASN positive feedback loop by measuring reduction in AKT expression at 5 uM after 48 hrs by Western immunoblot based densitometric assay relative to control; type: cell-based; method in brief: as §1
[7] = target: Fatty acid synthase (Homo sapiens) (UniProt P49327); assay: Inhibition of FASN in human NCI-H1703 cells expressing FASN assessed as disruption of AKT/FASN positive feedback loop by measuring decrease in FASN expression at 5 uM after 48 hrs by Western immunoblot based densitometric assay relative to control; type: cell-based; method in brief: as §1
NCI-H1650 = assay: Antiproliferative activity against human NCI-H1650 cells expressing FASN assessed as reduction in cell viability after 72 hrs by MTS assay; type: functional, cell-based; settings: NCI-H1650, 72 h
Method in brief: (§4)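 ATCC-sourced cells. H1299, H1650, H1703 and PC-9 were grown in RPMI 1640 with 10% FBS. A549 was grown in high-glucose DMEM with 10% FBS and 1 mM pyruvate. SAEC was grown in BEGM. Cells were seeded at 3 × 10^3 per well (H1650 3.5 × 10^3) and left to attach overnight. Serial dilutions from DMSO stocks were added, 0.1% DMSO final, for 72 h at 37 °C, 5% CO2. Medium was replaced, MTS added, and A490 read after 2 h. IC50 was taken from % viability versus log concentration, 3 experiments.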

[8] = Selectivity index, ratio of IC50 for human SAE cells lacking FASN expression to IC50 for human NCI-H1299 cells expressing FASN expression
Method in brief: (§5)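 Index is the SAEC IC50 divided by the IC50 in the FASN-expressing NSCLC line. IC50s came from MTS viability after 72 h exposure at 37 °C, 5% CO2, DMSO 0.1% v/v. Absorbance was read at 490 nm after 2 h. The fit was % viability against log concentration, with 4 technical repeats and 3 independent experiments. NSCLC lines were grown in RPMI/10% FBS; SAEC in BEGM.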

[9] = target: Fatty acid synthase (Homo sapiens) (UniProt P49327); assay: as §3, with “measuring” for “measuring decrease in”, “2” for “1”, “hrs in presence of exogenous lipid concentrate” for “hrs”; type: cell-based; method in brief: as §2
A549 = assay: Antiproliferative activity against human A549 cells expressing FASN assessed as reduction in cell viability after 72 hrs by MTS assay; type: functional, cell-based; settings: A549, 72 h; method in brief: as §4
[10] = target: Fatty acid synthase (Homo sapiens) (UniProt P49327); assay: Inhibition of FASN in human NCI-H1703 cells expressing FASN assessed as disruption of AKT/FASN positive feedback loop by measuring decrease in ratio of phosphoAKT/AKT expression at 1 uM after 48 hrs by Western immunoblot based densitometric assay relative to control; type: cell-based; method in brief: as §1
[11] = Selectivity index, ratio of IC50 for human SAE cells lacking FASN expression to IC50 for human NCI-H1650 cells expressing FASN; method in brief: as §5
[12] = target: Fatty acid synthase (Homo sapiens) (UniProt P49327); assay: Inhibition of FASN in human PC9 cells harboring FASN expression and EGFR delE746-A750 mutant assessed as disruption of AKT/FASN positive feedback loop by measuring decrease in FASN expression after 48 hrs by Western immunoblot assay; type: cell-based; method in brief: as §1
[13] = target: Fatty acid synthase (Homo sapiens) (UniProt P49327); assay: Inhibition of full length human FASN transfected in HeLa cell lysates at 10 uM using acetyl Co-A/malonyl Co-A as substrate preincubated with enzyme for 2 hrs followed by substrate addition measured after 10 mins in presence of NADPH by microplate reader analysis; type: subcellular; settings: Lysate
Method in brief: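 Human FASN was made by in vitro translation from a FASN plasmid. Lysate was diluted 3:7 in 100 mM potassium phosphate, pH 6.5, 1 mM EDTA. It was preincubated with compound (10 µM final) for 2 h at 37 °C. Buffer containing acetyl-CoA (55 µM) and NADPH (330 µM) was added, then the reaction was started with malonyl-CoA (500 µM stock). A340 was read at 0 and 10 min; triplicates.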

[14] = Ratio of compound kinetic solubility to [1,1'-Biphenyl]-4,4'-diyl bis(3,4,5-trihydroxybenzoate)] kinetic solubility in universal buffer at pH 7.4 measured at 25 degC after 24 hrs by UV/Visible spectroscopic analysis; type: physicochemical; settings: pH 7.4, 24 h
PC-9 = assay: Induction of apoptosis in human PC9 cells harboring FASN expression and EGFR delE746-A750 mutant assessed as increase in late apoptotic cells at 5 uM after 72 hrs by Annexin-V FITC/PI staining-based flow cytometry; type: functional, cell-based
[15] = target: Fatty acid synthase (Homo sapiens) (UniProt P49327); assay: Inhibition of FASN in human PC9 cells harboring FASN expression and EGFR delE746-A750 mutant assessed as disruption of AKT/FASN positive feedback loop by measuring decrease in FASN expression at 5 uM after 48 hrs by Western immunoblot based densitometric assay relative to control; type: cell-based; method in brief: as §1
[16] = Kinetic solubility of the compound in universal buffer at pH 7.4 measured at 25 degC after 24 hrs by UV/Visible spectroscopic analysis; type: physicochemical; settings: read-out: Kinetic_solubility

Chain of Fatty acid synthase (Homo sapiens) (P49327 whole entry, looked up): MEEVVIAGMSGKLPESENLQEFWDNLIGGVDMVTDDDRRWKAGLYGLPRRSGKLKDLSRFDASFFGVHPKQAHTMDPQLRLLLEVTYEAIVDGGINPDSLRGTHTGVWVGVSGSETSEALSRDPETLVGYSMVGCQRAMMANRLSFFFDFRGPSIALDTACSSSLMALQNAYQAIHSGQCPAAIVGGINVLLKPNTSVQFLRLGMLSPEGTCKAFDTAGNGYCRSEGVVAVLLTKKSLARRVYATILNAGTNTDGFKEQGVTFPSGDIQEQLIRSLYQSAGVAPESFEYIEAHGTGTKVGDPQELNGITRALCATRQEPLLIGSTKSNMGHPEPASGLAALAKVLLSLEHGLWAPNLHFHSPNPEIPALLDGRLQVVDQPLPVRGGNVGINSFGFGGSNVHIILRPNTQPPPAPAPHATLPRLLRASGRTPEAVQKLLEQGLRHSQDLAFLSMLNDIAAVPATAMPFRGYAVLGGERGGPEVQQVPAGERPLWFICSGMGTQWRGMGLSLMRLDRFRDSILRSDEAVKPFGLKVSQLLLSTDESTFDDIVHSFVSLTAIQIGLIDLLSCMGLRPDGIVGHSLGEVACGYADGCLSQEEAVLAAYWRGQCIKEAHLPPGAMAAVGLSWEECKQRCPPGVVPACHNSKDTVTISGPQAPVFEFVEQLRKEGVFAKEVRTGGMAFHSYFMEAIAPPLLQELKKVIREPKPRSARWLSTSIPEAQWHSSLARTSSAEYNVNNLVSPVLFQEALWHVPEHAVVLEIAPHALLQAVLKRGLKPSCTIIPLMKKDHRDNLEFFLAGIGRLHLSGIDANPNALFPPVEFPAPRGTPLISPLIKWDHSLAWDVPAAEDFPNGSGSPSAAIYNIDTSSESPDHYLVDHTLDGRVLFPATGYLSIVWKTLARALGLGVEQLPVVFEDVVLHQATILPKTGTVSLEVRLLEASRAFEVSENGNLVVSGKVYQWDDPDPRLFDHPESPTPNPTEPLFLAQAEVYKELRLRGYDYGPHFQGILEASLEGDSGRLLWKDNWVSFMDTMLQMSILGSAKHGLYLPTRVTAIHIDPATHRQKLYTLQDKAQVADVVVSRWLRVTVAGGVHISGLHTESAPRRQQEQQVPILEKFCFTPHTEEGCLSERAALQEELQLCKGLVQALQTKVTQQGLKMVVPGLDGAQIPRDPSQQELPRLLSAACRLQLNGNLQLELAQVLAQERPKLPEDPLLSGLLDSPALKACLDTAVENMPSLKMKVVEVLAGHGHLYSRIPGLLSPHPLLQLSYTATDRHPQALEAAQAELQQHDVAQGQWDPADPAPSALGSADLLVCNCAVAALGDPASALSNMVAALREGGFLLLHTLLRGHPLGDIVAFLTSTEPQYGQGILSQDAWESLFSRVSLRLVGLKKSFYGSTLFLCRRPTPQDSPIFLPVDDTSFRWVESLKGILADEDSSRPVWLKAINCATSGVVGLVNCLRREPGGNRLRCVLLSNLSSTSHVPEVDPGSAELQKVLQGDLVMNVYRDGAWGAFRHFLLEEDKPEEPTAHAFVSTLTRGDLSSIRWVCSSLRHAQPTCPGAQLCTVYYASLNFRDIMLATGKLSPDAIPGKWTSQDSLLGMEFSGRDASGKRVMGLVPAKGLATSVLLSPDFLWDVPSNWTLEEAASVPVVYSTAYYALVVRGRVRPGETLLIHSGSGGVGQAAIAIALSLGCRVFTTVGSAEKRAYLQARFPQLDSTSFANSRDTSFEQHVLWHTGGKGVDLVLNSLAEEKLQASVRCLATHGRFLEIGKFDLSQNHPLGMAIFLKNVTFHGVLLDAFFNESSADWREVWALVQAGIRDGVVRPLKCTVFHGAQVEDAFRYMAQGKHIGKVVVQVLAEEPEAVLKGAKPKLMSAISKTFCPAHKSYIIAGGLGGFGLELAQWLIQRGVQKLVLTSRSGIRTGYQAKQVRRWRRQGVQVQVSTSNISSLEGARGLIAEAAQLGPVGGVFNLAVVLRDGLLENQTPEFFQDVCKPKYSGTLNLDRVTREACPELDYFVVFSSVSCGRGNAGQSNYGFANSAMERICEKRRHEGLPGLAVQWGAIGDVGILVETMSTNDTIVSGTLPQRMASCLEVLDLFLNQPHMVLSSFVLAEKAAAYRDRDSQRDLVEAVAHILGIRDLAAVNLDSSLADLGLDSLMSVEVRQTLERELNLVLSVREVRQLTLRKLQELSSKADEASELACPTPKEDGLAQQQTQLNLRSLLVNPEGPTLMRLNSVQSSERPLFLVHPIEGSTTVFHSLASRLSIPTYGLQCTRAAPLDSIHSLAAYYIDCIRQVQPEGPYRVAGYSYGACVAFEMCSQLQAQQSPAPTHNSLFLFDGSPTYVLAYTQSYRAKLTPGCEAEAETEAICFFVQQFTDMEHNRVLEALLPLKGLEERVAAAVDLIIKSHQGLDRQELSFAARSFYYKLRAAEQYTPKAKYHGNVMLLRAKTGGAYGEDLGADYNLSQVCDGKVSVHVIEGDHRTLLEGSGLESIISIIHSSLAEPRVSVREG

Ratio [1] | Ratio [2] | Ratio [3] | Ratio [4] | inhibition [5] | Ratio [6] | Ratio [7] | IC50 (NCI-H1650) [µM] | Ratio [9] | IC50 (A549) [nM] | Ratio [10] | inhibition [12] | inhibition [13] | Ratio [14] | Ratio [15] | solubility kinetic at 24 h [16] [µM] | SMILES | Ratio IC50 [8] | Ratio IC50 [11] | Activity (PC-9)
0.58 | 0.61 | 0.86 | 0.52 | Dose-dependent effect | 0.12 | 0.08 | 12.7 | 0.62 | 2300 | 0.16 | Dose-dependent effect | Active | 15 | 0.65 | 6 (≈ 3.1 µg/mL) | O=C(Oc1ccc(/C=C/c2cccc(OC(=O)c3cc(O)c(O)c(O)c3)c2)cc1)c1cc(O)c(O)c(O)c1 | 2.2 | 0.5 | Active
1.04 | 0.62 | 0.92 | 0.34 | Dose-dependent effect | 0.18 | 0.04 | 2.5 | 0.55 | 2100 | 0.04 | Dose-dependent effect | Active | 6 to 15 | 0.49 | 2.5 (≈ 1.29 µg/mL) | O=C(Oc1ccc(/C=C/c2ccc(OC(=O)c3cc(O)c(O)c(O)c3)cc2)cc1)c1cc(O)c(O)c(O)c1 | 1.5 | 2 | Active
